The subject of experiment [1] is BT-474. Nature of the experiment: Antiproliferative activity against human BT474 cells after 72 hrs. The following applies: BT-474, 72 h. It counts as functional, cell-based.
The next experiment has as its system PC-3. Nature of the experiment: Antiproliferative activity against human PC3 cells after 72 hrs. It counts as functional, cell-based. The following applies: PC-3, 72 h.
The next experiment deals with SK-BR-3. Nature of the experiment: Antiproliferative activity against human SKBR3 cells after 72 hrs. Type of experiment: functional, cell-based. The conditions noted are these: SK-BR-3, 72 h. The method in brief:
(§1)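 Cells grown in DMEM with 10% calf serum and 1 mM pyruvate, seeded at 5000 cells/well, left 24 h, then given increasing concentrations from DMSO stock in triplicate (DMSO-only controls) for 72 h. CellTiter 96 aqueous one-solution reagent added for 3 h at 37 °C, A540 read. IC50 taken as the concentration halving cell number versus controls, from triplicate means.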

The test system of another experiment is HT-29. Nature of the experiment: Antiproliferative activity against human HT29 cells after 72 hrs. The conditions noted are these: HT-29, 72 h. It counts as functional, cell-based. Summed up: as §1
Experiment [2] relates to DNA. Nature of the experiment: Binding affinity to calf […] DNA assessed as thermal stability in cacodylate buffer containing 0.1 M NaCl at 12 uM. It counts as nucleic-acid assay.
The test system of experiment [3] is DNA. Nature of the experiment: Binding affinity to calf thymus DNA assessed as thermal stability in BPE buffer at 2 uM. Type of experiment: nucleic-acid assay. The conditions noted are these: Bos taurus.
Experiment [4] concerns DNA. Nature of the experiment: Binding affinity to calf […] DNA assessed as thermal stability in cacodylate buffer at 12 uM. It counts as nucleic-acid assay.
In the next experiment the test system is LNCaP. Nature of the experiment: Antiproliferative activity against human LnCAP cells after 72 hrs. It counts as functional, cell-based.
For the next experiment, the system named is T47D. Nature of the experiment: Antiproliferative activity against human T47D cells after 72 hrs. It counts as functional, cell-based. The method in brief:
as §1

A further experiment deals with T1, Caspase-7 (Homo sapiens) (UniProt P55210).
T1 sequence (whole entry): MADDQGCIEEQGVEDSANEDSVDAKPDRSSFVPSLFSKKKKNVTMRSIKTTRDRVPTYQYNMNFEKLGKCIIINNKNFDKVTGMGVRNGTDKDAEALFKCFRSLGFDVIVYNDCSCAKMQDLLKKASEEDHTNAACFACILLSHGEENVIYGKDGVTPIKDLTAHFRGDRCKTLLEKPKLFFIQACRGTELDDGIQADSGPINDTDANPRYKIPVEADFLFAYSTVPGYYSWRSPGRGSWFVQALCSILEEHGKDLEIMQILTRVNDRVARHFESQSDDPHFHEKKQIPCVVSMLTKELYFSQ
Nature of the experiment: Increase in caspase 7 activation in human SKBR3 cells at 20 uM after 24 hrs. The conditions noted are these: SK-BR-3. It counts as cell-based. Summed up:
(§2)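 SKBR3 cells seeded at 10^4 per well and exposed to compounds at 20 µM for 24 h. Controls run with and without 0.2% DMSO. Caspase-3/7 activity measured in homogeneous lysates with Caspase-Glo 3/7 reagent as luciferase luminescence.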

The target of a further experiment is T2, Caspase-3 (Homo sapiens) (UniProt P42574).
T2 sequence (whole entry): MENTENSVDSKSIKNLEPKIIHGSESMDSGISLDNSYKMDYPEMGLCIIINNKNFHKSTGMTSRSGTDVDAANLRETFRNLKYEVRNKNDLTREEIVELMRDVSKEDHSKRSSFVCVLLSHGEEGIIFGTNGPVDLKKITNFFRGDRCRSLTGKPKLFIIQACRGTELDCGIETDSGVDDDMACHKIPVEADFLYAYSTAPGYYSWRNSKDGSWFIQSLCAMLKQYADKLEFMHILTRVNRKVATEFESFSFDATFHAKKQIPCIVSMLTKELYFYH
Nature of the experiment: Increase in caspase 3 activation in human SKBR3 cells at 20 uM after 24 hrs. It counts as cell-based. The conditions noted are these: SK-BR-3. Summed up: as §2

Experiment [5] deals with BT-474. Nature of the experiment: Antitumor activity against human BT474 cells xenografted gamma C null NOG/SCID mouse assessed as reduction in tumor volume at 20 mg/kg, ip after 44 days. It counts as functional. The arrangement: scale not given: the % may be the effect or the level left. The conditions noted are these: route intraperitoneal. The method in brief: (§3)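 5 × 10^6 BT474 cells in Matrigel injected subcutaneously into the mammary gland of NOG/SCID mice. Once xenografts were established (10–15 days), mice got intraperitoneal doses in 0.9% NaCl every 3 days; controls got vehicle on the same schedule. Tumours measured by caliper, volume = 0.52(length × width²), five mice per group, percent volume change at day 44.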
Background: In xenograft studies the graft and the host belong to different species.

Experiment [6] relates to BT-474. Nature of the experiment: Antitumor activity against human BT474 cells xenografted in gamma C null NOG/SCID mouse assessed as reduction in tumor volume at 60 mg/kg, ip after 44 days. Type of experiment: functional. The arrangement: scale not given: the % may be the effect or the level left. The following applies: route intraperitoneal. The method in brief:
as §3

Activity calls are given as the source filed them. No cut-off for these calls is given here.

The IC50 is the concentration at which inhibition is half-maximal. The ΔTm is the shift of the melting midpoint relative to a reference. `N=C(N)NCc1ccc2ccc3cccc4ccc1c2c34`: the IC50 turned out to be 33.9 µM in the experiment on BT-474 [1]; 43.7 µM with PC-3; 11 µM with SK-BR-3; 39.8 µM with HT-29; 93.3 µM with LNCaP; 43.7 µM in the experiment with T47D. For the same compound, the ΔTm was 6 °C in the experiment on DNA [2], 8.1 °C with DNA [3] and 19 °C with DNA [4].

As for `N=C(N)NCc1c2ccccc2cc2ccccc12`, the IC50 is 19.1 µM in the experiment on BT-474 [1]; 10 µM in the experiment on PC-3; 1.9 µM with SK-BR-3; more than 100 µM in the experiment with HT-29; 3.5 µM in the experiment on LNCaP; 29.5 µM in the experiment with T47D. For the same compound, the outcome on Caspase-7 (Homo sapiens) and on Caspase-3 (Homo sapiens) was Active. For the same compound, the ΔTm in the experiment with DNA [2] was determined as 4 °C; in the experiment on DNA [3], 6.1 °C; in the experiment with DNA [4], 15 °C.

`NCCCCNCc1c2ccccc2cc2ccccc12` came in with an IC50 in the experiment with SK-BR-3 of 3.3 µM. The ΔTm came to 8 °C with DNA [2], 13.1 °C in the experiment with DNA [3] and 26 °C with DNA [4].

In the case of `N=C(N)NCc1cccs1`, the IC50 in the experiment with BT-474 [1] is 95.5 µM; in the experiment on PC-3, more than 100 µM; in the experiment on SK-BR-3, more than 40 µM; with HT-29 it was more than 100 µM; in the experiment on LNCaP it was 64.6 µM; in the experiment with T47D, 85.1 µM. Also, the figures for the ΔTm with DNA [2], in the experiment with DNA [3] and with DNA [4] were 0 °C, 0.1 °C and 0 °C, respectively.

As for `NCc1ccc2c(c1)Cc1ccccc1-2`, the IC50 in the experiment on SK-BR-3 was more than 40 µM. Besides, the result on Caspase-7 (Homo sapiens) and on Caspase-3 (Homo sapiens) was inactive. Further, the thermal shift (ΔTm) in the experiment on DNA [2] came out at 0 °C; with DNA [3], 1 °C; with DNA [4], 0.1 °C.

For `CN1CCN(c2ccc3[nH]c(-c4ccc5[nH]c(-c6ccc(O)cc6)nc5c4)nc3c2)CC1`, the values for the ΔTm with DNA [2], in the experiment on DNA [3] and in the experiment on DNA [4] were 12 °C, 9 °C and 25.1 °C, respectively.

In the case of `CCBr`, the ΔTm with DNA [2] came out at 5 °C; in the experiment with DNA [3], 8.1 °C; in the experiment with DNA [4], 21 °C.

In the experiment with SK-BR-3, `NCc1ccc2ccc3cccc4ccc1c2c34` had an IC50 of 12 µM. The ΔTm in the experiment on DNA [2] stood at 3 °C; with DNA [3], 5 °C; in the experiment with DNA [4], 15 °C.

For the compound `N=C(N)NCc1ccc2c(c1)Cc1ccccc1-2`, the IC50 came to 19.1 µM in the experiment with BT-474 [1]; 24 µM with PC-3; 15.7 µM with SK-BR-3; 32.4 µM in the experiment with HT-29; 27.5 µM with LNCaP; 6.9 µM in the experiment with T47D. In addition, the values for the ΔTm in the experiment on DNA [2], in the experiment on DNA [3] and in the experiment with DNA [4] were 0 °C, 0 °C and 1 °C, respectively.

In the case of `NCc1cccs1`, the half-maximal inhibitory concentration (IC50) in the experiment on SK-BR-3 was more than 40 µM. Further, the results for the ΔTm with DNA [2], in the experiment on DNA [3] and with DNA [4] were 0 °C, 0.1 °C and 0 °C, respectively.

`N=C(N)NCCCCNCc1c2ccccc2cc2ccccc12`: the IC50 worked out at 14.5 µM with BT-474 [1]; 13.8 µM in the experiment on PC-3; 2.3 µM in the experiment on SK-BR-3; 79.4 µM with HT-29; 28.2 µM in the experiment with LNCaP; 30.9 µM in the experiment with T47D. Besides, the thermal shift (ΔTm) with DNA [2] is 9 °C; with DNA [3], 15.1 °C; with DNA [4], 28.1 °C.

In the experiment on SK-BR-3, `NCc1c2ccccc2cc2ccccc12` registered an IC50 of 25.5 µM. Moreover, the result on Caspase-7 (Homo sapiens) and at Caspase-3 (Homo sapiens) was inactive. Also, the values for the ΔTm in the experiment with DNA [2], in the experiment on DNA [3] and in the experiment on DNA [4] were 1 °C, 3 °C and 9 °C, respectively.

In the experiment with SK-BR-3, `NCc1ccccc1` [BENZYLAMINE] had an IC50 of more than 40 µM. Moreover, the outcome at Caspase-7 (Homo sapiens) and on Caspase-3 (Homo sapiens) was inactive. The ΔTm in the experiment on DNA [2] was determined as 0 °C; in the experiment on DNA [3] it was 0 °C; in the experiment with DNA [4] it was 0.1 °C.

With `N=C(N)NCc1ccccc1`, the IC50 in the experiment on BT-474 [1] is 47.9 µM; in the experiment on PC-3 it was more than 100 µM; with SK-BR-3, more than 40 µM; in the experiment with HT-29, more than 100 µM; with LNCaP, 43.7 µM; in the experiment on T47D, 83.2 µM. The result on Caspase-7 (Homo sapiens) and at Caspase-3 (Homo sapiens) was inactive. In addition, the ΔTm in the experiment on DNA [2] came out at 0 °C; with DNA [3] it was 0.1 °C; in the experiment on DNA [4], 0.1 °C.

As to `N=C(N)NCCCNCCCCNCCCNCc1ccc2ccc3cccc4ccc1c2c34`, the half-inhibitory concentration (IC50) is 34.6 µM with BT-474 [1], 25.3 µM in the experiment with SK-BR-3 and 8 µM with T47D. Also, the outcome at Caspase-7 (Homo sapiens) and at Caspase-3 (Homo sapiens) was inactive. Also, the ΔTm in the experiment on DNA [2] was 16 °C; in the experiment with DNA [4], 39.1 °C. Also, the Tm with DNA [3] is more than 100 °C.

In the case of `N=C(N)NCCCCCCNCc1ccc2ccc3cccc4ccc1c2c34`, the half-maximal inhibitory concentration (IC50) in the experiment with BT-474 [1] turned out to be 29.2 µM; in the experiment on SK-BR-3, 4.8 µM; in the experiment on T47D, 2.2 µM. Moreover, the ΔTm in the experiment with DNA [2] amounted to 12 °C; in the experiment on DNA [4], 34.1 °C. Moreover, in the experiment with DNA [3], the Tm is more than 100 °C.

As for `N=C(N)NCCCCNCc1ccc2ccc3cccc4ccc1c2c34`, the IC50 was found to be 16.2 µM in the experiment with BT-474 [1]; 7.9 µM in the experiment on PC-3; 1.9 µM with SK-BR-3; 30.9 µM with HT-29; 9.3 µM with LNCaP; 2.2 µM in the experiment on T47D. For the same compound, the outcome at Caspase-7 (Homo sapiens) and at Caspase-3 (Homo sapiens) was Active. Further, the Activity with BT-474 [5] is recorded as 32%; with BT-474 [6], 73%. Further, the ΔTm with DNA [2] came to 12 °C; with DNA [4], 34.2 °C. Besides, the Tm in the experiment on DNA [3] was more than 100 °C.

In turn, `NCCCCNCc1ccc2ccc3cccc4ccc1c2c34` gave an IC50 with SK-BR-3 of 4.2 µM. In addition, the ΔTm is 10 °C with DNA [2], 20.2 °C in the experiment with DNA [3] and 32.1 °C in the experiment on DNA [4].

These data come from ChEMBL document CHEMBL1138355, “Amine-guanidine switch: a promising approach to improve DNA binding and antiproliferative activities” (J Med Chem, 2007).
